Assay results gathered from unrelated publications.
Protocols differ between the studies behind these lines.

COc1ccc(C(=O)C#Cc2ccc(O)c(OC)c2)cc1 — activity vs control (Pseudomonas aeruginosa; microbial growth, absorbance; 10 µM, 24 h): 95%
C=C(F)C(=O)N1CCN(c2nc(OC[C@@H]3CCCN3C)nc3c2CCN(c2cccc4cccc(Cl)c24)C3)C[C@@H]1CC#N — IC50 (SW837; cell growth or viability, ATP luminescence; 3D culture): 5.77 nM
CN(C)c1cc(NC(=O)Cc2cscn2)c(O)c2c1C[C@H]1C[C@H]3[C@H](N(C)C)C(O)=C(C(N)=O)C(=O)[C@@]3(O)C(O)=C1C2=O — IC50 (Mycobacteroides abscessus; microbial growth, resazurin; ATCC19977): 0.23 µg/mL
OC(C#Cc1ccc(F)c(F)c1)c1cccc(Cl)c1 (centres unmarked) — activity vs control (Pseudomonas aeruginosa; microbial growth, absorbance; 10 µM, 24 h): 96%
O=C(CO/N=c1\cc2n(-c3ccc(Cl)cc3)c3ccccc3nc-2cc1Nc1ccc(Cl)cc1)NCc1ccc(C(F)(F)F)cc1 — MIC (Mycobacteroides abscessus; microbial growth; clinical isolate): > 30 µM
O=C(NO)c1ccc(CNc2nc3cccc(-c4ccc5c(c4)OCO5)n3n2)cc1 — GI50 (T47D; cell growth or viability, SRB): 430 nM
CN(C)c1cc(NC(=O)Cc2cccnn2)c(O)c2c1C[C@H]1C[C@H]3[C@H](N(C)C)C(O)=C(C(N)=O)C(=O)[C@@]3(O)C(O)=C1C2=O — IC50 (Mycobacteroides abscessus; microbial growth, resazurin; ATCC19977): 1.67 µg/mL
C[C@H](NC(=O)CO/N=c1\cc2n(-c3ccc(Cl)cc3)c3ccccc3nc-2cc1Nc1ccc(Cl)cc1)C(=O)O — MIC (Mycobacteroides abscessus; microbial growth; clinical isolate): > 30 µM
O=C(C#Cc1ccc(F)c(F)c1)c1ccccc1 — activity vs control (Pseudomonas aeruginosa; microbial growth, absorbance; 10 µM, 24 h): 94%
CN(C)c1cc(NC(=O)Cc2cccnc2)c(O)c2c1C[C@H]1C[C@H]3[C@H](N(C)C)C(O)=C(C(N)=O)C(=O)[C@@]3(O)C(O)=C1C2=O — IC50 (Mycobacteroides abscessus; microbial growth, resazurin; ATCC19977): 1.29 µg/mL
C[C@H](NC(=O)CO/N=c1\cc2n(-c3ccc(Cl)cc3)c3ccccc3nc-2cc1Nc1ccc(Cl)cc1)C(=O)OC(C)(C)C — MIC (Mycobacteroides abscessus; microbial growth; clinical isolate): > 30 µM
CN(C)c1cc(NC(=O)CNC(C)(C)C)c(O)c2c1C[C@H]1C[C@H]3[C@H](N(C)C)C(O)=C(C(N)=O)C(=O)[C@@]3(O)C(O)=C1C2=O — IC50 (Mycobacteroides abscessus; microbial growth, resazurin; ATCC19977): 0.28 µg/mL
COc1cc(C#CC(=O)c2ccccc2OC)ccc1O — activity vs control (Pseudomonas aeruginosa; microbial growth, absorbance; 10 µM, 24 h): 91%
O=C(CO/N=c1\cc2n(-c3ccc(Cl)cc3)c3ccccc3nc-2cc1Nc1ccc(Cl)cc1)NCc1ccc2c(c1)CCO2 — MIC (Mycobacteroides abscessus; microbial growth; clinical isolate): > 30 µM
